This note sets out measurements from ChEMBL document CHEMBL2424622, “Development of amino-pyrimidine inhibitors of c-Jun N-terminal kinase (JNK): kinase profiling guided optimization of a 1,2,3-benzotriazole lead” (Bioorg Med Chem Lett, 2013).

In test [1] the target is Tyrosine-protein kinase Lck (Homo sapiens) (UniProt P06239). The experiment in a line: Competitive binding affinity to LCK (unknown origin) at 10 uM in presence of ATP relative to control. A digest of the protocol: (§1)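 In vitro ATP-site competition binding assay, part of profiling against a diverse panel of 128 kinases. Each compound was tested at a single concentration of 10 µM. Kinome selectivity was summarized as S15 selectivity scores.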

Test [2] has as its target Tyrosine-protein kinase JAK2 (Homo sapiens) (UniProt O60674). Kind of test: Competitive binding affinity to JAK2 kinase domain 2 (unknown origin) at 10 uM in presence of ATP relative to control. A digest of the protocol:
as §1

In test [3] the target is Mitogen-activated protein kinase 11 (Homo sapiens, UniProt Q15759). The experiment in a line: Competitive binding affinity to p38-beta (unknown origin) at 10 uM in presence of ATP relative to control. The method in brief:
(§2)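 In vitro ATP-site competition binding assay across a diverse panel of 128 kinases, with compound tested at a single concentration. Kinase selectivity scores (S15) were calculated from the panel profiles.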

Test [4] addresses T1, Cyclin-G-associated kinase (Homo sapiens) (UniProt O14976).
T1 sequence (whole entry): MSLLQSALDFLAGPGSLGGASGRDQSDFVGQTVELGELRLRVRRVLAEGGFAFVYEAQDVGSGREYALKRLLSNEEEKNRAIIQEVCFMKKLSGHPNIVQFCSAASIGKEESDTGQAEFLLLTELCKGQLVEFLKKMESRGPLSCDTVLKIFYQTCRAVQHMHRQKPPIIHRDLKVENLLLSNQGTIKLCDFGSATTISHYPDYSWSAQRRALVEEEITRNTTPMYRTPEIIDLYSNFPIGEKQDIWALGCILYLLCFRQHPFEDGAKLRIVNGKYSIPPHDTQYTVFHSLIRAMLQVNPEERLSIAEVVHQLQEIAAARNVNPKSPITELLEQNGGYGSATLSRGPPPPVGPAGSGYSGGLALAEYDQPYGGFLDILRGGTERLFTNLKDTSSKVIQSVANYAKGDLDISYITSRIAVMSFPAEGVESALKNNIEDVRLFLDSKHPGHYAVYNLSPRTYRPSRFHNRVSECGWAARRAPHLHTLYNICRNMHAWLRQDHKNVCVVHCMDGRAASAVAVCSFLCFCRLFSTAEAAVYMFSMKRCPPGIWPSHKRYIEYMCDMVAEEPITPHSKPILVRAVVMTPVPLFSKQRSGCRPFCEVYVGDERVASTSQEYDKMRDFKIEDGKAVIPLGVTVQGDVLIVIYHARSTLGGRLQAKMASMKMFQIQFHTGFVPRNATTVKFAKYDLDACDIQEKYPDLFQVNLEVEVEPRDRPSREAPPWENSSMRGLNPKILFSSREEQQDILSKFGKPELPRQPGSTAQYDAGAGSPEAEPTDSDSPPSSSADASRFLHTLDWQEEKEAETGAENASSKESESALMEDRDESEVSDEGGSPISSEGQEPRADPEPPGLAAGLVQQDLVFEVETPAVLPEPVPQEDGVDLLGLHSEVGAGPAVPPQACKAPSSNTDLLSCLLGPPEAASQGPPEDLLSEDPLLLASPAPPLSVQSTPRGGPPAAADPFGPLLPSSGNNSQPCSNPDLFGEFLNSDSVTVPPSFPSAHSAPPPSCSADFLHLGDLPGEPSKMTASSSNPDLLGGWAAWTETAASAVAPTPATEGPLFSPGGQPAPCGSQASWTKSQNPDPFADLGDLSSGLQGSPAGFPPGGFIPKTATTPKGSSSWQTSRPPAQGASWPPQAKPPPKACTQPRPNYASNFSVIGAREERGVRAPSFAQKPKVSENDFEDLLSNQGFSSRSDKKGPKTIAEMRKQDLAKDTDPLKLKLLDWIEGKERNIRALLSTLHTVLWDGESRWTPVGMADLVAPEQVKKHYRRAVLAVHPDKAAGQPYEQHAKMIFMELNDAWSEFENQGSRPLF
The experiment in a line: Competitive binding affinity to GAK (unknown origin) at 10 uM in presence of ATP relative to control. The method in brief:
as §1

Test [5] has as its target Mitogen-activated protein kinase 1 (Homo sapiens, UniProt P28482). Kind of test: Competitive binding affinity to ERK2 (unknown origin) at 10 uM in presence of ATP relative to control. A digest of the protocol: as §1
In test [6] the target is Platelet-derived growth factor receptor beta (Homo sapiens, UniProt P09619). The experiment in a line: Competitive binding affinity to PDGFRB (unknown origin) at 10 uM in presence of ATP relative to control. A digest of the protocol:
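In vitro ATP-site competition binding assay across a diverse panel of 128 kinases, with each compound tested at a single concentration. Kinase binding is expressed relative to control.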

The target in test [7] is TRAF2 and NCK-interacting protein kinase (Homo sapiens) (UniProt Q9UKE5). The experiment in a line: Competitive binding affinity to TNIK (unknown origin) at 10 uM in presence of ATP relative to control. The method in brief: as §2
TRAF2 and NCK-interacting protein kinase (Homo sapiens), sequence (Q9UKE5 whole entry, looked up): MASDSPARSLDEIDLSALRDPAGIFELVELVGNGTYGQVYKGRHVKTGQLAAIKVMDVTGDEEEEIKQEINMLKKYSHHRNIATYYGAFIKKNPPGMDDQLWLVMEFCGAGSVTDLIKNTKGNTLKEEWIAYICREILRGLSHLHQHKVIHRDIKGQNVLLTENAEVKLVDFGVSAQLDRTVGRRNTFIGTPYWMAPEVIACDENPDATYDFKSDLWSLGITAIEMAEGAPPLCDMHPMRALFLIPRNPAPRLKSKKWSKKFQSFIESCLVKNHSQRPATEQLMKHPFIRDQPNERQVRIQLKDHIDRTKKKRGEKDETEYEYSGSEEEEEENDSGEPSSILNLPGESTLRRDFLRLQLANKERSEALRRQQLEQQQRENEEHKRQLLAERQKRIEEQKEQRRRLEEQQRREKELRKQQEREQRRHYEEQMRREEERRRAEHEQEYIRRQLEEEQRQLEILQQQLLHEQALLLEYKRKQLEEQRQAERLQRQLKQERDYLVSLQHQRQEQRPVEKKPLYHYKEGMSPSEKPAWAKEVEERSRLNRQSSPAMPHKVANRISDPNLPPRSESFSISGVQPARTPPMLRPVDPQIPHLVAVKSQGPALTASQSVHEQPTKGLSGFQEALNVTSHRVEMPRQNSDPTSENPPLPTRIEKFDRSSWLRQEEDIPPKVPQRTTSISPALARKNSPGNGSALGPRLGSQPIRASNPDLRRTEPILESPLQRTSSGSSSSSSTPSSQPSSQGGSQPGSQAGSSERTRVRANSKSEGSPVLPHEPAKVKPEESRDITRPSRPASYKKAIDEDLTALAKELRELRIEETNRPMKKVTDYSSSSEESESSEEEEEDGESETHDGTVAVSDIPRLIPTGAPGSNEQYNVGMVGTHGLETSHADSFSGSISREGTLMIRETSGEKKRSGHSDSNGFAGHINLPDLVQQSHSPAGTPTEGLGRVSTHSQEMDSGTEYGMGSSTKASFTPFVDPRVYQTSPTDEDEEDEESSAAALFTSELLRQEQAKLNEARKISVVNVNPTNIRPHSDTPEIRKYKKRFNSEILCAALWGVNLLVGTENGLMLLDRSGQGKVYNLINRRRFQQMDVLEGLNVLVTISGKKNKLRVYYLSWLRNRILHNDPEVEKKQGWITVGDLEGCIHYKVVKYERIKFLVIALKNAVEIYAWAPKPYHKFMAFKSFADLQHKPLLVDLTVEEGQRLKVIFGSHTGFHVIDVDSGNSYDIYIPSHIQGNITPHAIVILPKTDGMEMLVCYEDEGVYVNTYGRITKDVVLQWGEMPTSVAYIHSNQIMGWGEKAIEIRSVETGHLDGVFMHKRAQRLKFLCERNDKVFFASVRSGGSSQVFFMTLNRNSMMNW
Test [8] addresses Serine/threonine-protein kinase PAK 4 (Homo sapiens) (UniProt O96013). The experiment in a line: Competitive binding affinity to PAK4 (unknown origin) at 10 uM in presence of ATP relative to control. A digest of the protocol:
as §2

Test [9] deals with Tyrosine-protein kinase BTK (Homo sapiens) (UniProt Q06187). The experiment in a line: Competitive binding affinity to BTK (unknown origin) at 10 uM in presence of ATP relative to control.
Tyrosine-protein kinase BTK (Homo sapiens), sequence (Q06187 whole entry): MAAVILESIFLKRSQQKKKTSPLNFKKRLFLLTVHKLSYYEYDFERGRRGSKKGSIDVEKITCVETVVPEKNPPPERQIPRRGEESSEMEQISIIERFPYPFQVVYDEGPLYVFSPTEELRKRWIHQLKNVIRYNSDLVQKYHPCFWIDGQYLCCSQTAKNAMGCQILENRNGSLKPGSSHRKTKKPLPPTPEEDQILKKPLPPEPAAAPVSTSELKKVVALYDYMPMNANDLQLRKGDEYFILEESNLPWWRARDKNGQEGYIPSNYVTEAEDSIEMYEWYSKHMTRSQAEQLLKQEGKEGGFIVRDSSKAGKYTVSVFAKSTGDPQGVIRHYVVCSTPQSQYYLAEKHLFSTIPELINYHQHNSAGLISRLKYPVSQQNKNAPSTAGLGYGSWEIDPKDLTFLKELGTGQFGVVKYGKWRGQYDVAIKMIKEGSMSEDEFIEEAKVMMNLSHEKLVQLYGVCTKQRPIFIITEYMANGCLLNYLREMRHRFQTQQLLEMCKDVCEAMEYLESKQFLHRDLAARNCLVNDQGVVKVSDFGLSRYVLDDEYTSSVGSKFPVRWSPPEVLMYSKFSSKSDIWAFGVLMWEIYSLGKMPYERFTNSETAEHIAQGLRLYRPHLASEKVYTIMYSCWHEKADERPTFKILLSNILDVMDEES
Test [10] concerns the target Ephrin type-A receptor 2 (Homo sapiens) (UniProt P29317). Kind of test: Competitive binding affinity to EPHA2 (unknown origin) at 10 uM in presence of ATP relative to control. A digest of the protocol: as §1
For test [11], the target named is T2, 3-phosphoinositide-dependent protein kinase 1 (Homo sapiens) (UniProt O15530).
T2 sequence (whole entry): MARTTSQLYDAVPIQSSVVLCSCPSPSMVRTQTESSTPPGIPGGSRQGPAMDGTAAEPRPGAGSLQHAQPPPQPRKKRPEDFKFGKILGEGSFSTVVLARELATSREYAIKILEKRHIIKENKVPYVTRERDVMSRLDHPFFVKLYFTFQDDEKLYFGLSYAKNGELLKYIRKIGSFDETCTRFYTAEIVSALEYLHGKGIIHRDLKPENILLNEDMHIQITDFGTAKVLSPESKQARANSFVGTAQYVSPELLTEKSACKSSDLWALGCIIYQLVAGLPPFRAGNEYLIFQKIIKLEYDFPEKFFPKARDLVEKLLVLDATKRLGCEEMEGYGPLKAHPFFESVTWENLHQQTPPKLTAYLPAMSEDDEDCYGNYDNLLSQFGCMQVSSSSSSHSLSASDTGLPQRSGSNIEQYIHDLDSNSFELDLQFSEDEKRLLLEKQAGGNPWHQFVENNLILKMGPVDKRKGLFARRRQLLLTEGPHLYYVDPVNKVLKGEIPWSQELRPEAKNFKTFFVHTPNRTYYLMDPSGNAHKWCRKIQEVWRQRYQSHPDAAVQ
Kind of test: Competitive binding affinity to PDPK1 (unknown origin) at 10 uM in presence of ATP relative to control. A digest of the protocol: as §2

Test [12] has as its target Casein kinase II subunit alpha (Homo sapiens) (UniProt P68400). Kind of test: Competitive binding affinity to CSNK2A1 (unknown origin) at 10 uM in presence of ATP relative to control.

Ephrin type-A receptor 2 (Homo sapiens), sequence (P29317 whole entry): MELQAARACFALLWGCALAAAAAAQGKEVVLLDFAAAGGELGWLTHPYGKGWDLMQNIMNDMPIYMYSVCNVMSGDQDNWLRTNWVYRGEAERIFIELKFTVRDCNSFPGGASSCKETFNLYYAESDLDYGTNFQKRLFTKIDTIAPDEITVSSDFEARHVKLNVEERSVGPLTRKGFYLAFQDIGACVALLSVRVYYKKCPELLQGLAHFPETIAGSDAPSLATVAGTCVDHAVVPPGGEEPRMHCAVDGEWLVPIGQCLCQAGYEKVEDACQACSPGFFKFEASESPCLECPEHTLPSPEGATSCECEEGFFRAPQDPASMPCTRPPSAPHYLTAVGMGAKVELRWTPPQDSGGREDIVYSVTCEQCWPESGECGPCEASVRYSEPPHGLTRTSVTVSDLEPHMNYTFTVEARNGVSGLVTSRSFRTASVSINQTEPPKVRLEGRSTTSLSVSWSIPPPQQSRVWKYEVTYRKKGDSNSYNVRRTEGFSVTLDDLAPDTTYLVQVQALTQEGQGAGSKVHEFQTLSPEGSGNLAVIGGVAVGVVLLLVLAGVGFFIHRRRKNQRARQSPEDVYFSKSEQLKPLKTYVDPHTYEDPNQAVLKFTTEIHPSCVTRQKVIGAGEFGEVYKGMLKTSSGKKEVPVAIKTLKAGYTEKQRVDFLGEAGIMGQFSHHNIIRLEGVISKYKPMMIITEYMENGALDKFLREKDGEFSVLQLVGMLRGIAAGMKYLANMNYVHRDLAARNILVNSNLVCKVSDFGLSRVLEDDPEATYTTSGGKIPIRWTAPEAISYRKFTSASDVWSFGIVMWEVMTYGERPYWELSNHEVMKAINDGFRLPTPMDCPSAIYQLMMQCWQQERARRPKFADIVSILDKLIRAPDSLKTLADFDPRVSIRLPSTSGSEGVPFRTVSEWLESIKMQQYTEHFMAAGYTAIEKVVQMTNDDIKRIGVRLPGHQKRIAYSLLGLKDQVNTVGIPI
Serine/threonine-protein kinase PAK 4 (Homo sapiens), sequence (O96013 whole entry, looked up): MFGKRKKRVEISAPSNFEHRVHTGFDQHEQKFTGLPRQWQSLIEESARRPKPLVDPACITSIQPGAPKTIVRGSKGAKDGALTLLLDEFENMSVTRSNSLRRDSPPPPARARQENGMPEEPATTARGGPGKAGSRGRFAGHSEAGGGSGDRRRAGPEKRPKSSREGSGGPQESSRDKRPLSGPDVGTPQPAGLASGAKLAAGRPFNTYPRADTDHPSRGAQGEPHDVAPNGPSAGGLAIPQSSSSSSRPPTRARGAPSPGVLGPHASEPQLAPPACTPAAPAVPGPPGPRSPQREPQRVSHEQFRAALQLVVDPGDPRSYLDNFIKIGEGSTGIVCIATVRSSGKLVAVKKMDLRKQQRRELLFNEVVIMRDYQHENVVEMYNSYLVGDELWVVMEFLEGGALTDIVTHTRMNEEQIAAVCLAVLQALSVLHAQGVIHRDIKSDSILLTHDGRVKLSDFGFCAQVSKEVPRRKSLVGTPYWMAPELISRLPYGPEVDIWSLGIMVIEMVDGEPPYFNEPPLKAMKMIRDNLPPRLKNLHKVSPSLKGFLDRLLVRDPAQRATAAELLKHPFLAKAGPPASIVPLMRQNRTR
Platelet-derived growth factor receptor beta, sequence (P09619 whole entry): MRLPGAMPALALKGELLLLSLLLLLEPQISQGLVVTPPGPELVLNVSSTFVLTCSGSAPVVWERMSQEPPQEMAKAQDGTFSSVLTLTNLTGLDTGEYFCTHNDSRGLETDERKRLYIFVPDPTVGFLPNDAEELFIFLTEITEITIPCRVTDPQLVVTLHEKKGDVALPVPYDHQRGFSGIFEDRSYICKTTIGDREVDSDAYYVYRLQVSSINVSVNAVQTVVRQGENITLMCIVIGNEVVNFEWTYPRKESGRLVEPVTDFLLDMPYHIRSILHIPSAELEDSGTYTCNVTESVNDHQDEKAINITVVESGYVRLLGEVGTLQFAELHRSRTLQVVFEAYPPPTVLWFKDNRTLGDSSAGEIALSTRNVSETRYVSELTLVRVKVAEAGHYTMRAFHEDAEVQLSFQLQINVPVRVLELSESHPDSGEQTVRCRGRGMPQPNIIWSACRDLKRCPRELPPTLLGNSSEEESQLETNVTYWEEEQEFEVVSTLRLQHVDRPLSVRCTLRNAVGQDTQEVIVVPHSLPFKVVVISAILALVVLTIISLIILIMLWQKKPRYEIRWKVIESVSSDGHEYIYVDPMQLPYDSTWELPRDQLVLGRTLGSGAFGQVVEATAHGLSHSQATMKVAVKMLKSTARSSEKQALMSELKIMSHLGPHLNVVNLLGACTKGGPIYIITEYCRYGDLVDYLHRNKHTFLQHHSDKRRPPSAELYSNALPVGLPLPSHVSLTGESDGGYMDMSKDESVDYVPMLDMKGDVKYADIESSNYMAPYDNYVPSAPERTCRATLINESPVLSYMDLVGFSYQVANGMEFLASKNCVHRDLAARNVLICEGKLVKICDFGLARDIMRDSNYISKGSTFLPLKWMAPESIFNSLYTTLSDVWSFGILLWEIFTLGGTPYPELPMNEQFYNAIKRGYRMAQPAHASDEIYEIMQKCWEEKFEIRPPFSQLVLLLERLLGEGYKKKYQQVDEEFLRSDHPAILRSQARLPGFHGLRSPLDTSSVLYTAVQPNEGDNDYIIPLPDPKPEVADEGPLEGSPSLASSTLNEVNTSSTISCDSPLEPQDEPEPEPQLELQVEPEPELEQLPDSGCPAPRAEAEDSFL
Mitogen-activated protein kinase 1, sequence (P28482 whole entry): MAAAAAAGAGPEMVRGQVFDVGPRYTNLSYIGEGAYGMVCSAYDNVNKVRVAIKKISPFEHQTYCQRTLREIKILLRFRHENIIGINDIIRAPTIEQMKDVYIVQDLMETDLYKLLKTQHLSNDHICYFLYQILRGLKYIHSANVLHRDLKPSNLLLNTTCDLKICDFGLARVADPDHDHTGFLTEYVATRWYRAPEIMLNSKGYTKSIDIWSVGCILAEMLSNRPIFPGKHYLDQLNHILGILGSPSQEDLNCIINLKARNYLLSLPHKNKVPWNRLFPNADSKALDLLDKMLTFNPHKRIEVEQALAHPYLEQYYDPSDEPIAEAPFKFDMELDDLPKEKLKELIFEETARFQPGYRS

Consider `O=C([C@H]1CC[C@H](Nc2nccc(-n3nnc4ccccc43)n2)CC1)N1CCOCC1`, for which the inhibition in test [1] is 70%; in [2], under 50%; in [3] it was under 50%; in test [4], 100%; in test [5], 86%; in test [6], 70%. The inhibition was under 50% in test [7]; under 50% in [8]; under 50% in test [9]; under 50% in [10]; under 50% in test [11]; 71% in test [12].
Take `CS(=O)(=O)CCCOc1cccc2c1ccn2-c1ccnc(N[C@H]2CC[C@H](C(=O)N3CCC(O)CC3)CC2)n1`: the inhibition in test [3], in test [5] and in test [6] was over 85% in each case.
`O[C@H]1CC[C@H](Nc2nccc(-n3ccc4ccccc43)n2)CC1`: the inhibition in test [1] is under 50%; in test [2], under 50%; in test [3] it was under 50%; in test [4], 91%; in [5], under 50%; in test [6], 67%. In addition, the inhibition in test [7], in test [8], in test [9], in test [10], in test [11] and in test [12] was under 50% throughout.
`O[C@H]1CC[C@H](Nc2nccc(-n3ncc4ccccc43)n2)CC1`: the inhibition was under 50% in test [1]; under 50% in [2]; under 50% in test [3]; 100% in test [4]; under 50% in test [5]; 90% in test [6]. Moreover, the inhibition in test [7] was 79%; in test [8], under 50%; in test [9], under 50%; in test [10], under 50%; in test [11] it was under 50%; in test [12], 87%.
With `O[C@H]1CC[C@H](Nc2nccc(-c3n[nH]c4ccccc34)n2)CC1`, the inhibition was 87% in test [1]; 96% in test [2]; under 50% in [3]; 100% in [4]; 82% in test [5]; 98% in test [6]. The inhibition was 99% in [7]; 92% in [8]; under 50% in [9]; under 50% in test [10]; 97% in test [11]; 98% in test [12].
As for `N[C@H]1CC[C@H](Nc2nccc(-n3nnc4ccccc43)n2)CC1`, the inhibition in [1] is 81%; in [2], under 50%; in test [3], under 50%; in test [4], 91%; in test [5] it was under 50%; in test [6], 95%. Besides, the inhibition is 92% in test [7]; under 50% in test [8]; under 50% in test [9]; under 50% in test [10]; under 50% in test [11]; 99% in test [12].
Consider `O[C@H]1CC[C@H](Nc2nccc(-n3nnc4ccccc43)n2)CC1`, for which the inhibition is 65% in test [1]; 72% in test [2]; under 50% in test [3]; 100% in [4]; under 50% in test [5]; 91% in test [6]. In addition, the inhibition was under 50% in test [7]; under 50% in test [8]; under 50% in test [9]; under 50% in [10]; under 50% in test [11]; 80% in test [12].

By inhibition is commonly meant how much of the control response was suppressed.
